Laboratory results from ChEMBL document CHEMBL1759845, “Potent inhibitors of hepatitis C core dimerization as new leads for anti-hepatitis C agents” (Bioorg Med Chem Lett, 2011).

How the values were obtained:
[1] = Cytotoxicity against human Huh7.5 cells; type: cell-based; details: huh-7
In short: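 Huh-7.5 hepatoma cells; read-out is the 50% cytotoxic concentration (CC50), reported as the mean of three experiments.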

Hepatitis C virus [2] = test: Antiviral activity against Hepatitis C virus JFH-1 J6 infected in human HuH7.5 cells assessed as inhibition of virus propagation measured after 72 hrs of transfer to fresh media; type: functional, organism-based, Hepacivirus hominis; details: subtype 2a JFH1 J6, Huh-7, 72 h
In short: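 Huh-7.5 hepatoma cells, HCV 2a J6/JFH-1. Virus secreted during the initial 72 hr inhibitor-treated culture (0.001–100 µM) was used to infect fresh cells, which were cultured a second 72 hr (T2). HCV propagation was then assessed, with an NS3/NS4A protease inhibitor as positive control. Values are means of three experiments.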

Hepatitis C virus [3] = test: Antiviral activity against Hepatitis C virus JFH-1 J6 infected in human HuH7.5 cells assessed as inhibition of virus propagation measured after 72 hrs; type: functional, organism-based, Hepacivirus hominis; details: subtype 2a JFH1 J6, Huh-7, 72 h
In short: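 Huh-7.5 hepatoma cells infected with HCV genotype 2a J6/JFH-1 were treated with inhibitor at 0.001–100 µM. […] An NS3/NS4A protease inhibitor served as positive control. Values are means of three experiments.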

[4] = Inhibition of Hepatitis C virus core protein dimerization by core dimerization assay; set-up: species or system Hepacivirus hominis

Structure (SMILES) | CC50 [1] [nM] | EC50 (Hepatitis C virus [2]) [nM] | EC50 (Hepatitis C virus [3]) [nM] | IC50 [4] [nM]
COC(=O)C1=C(C(=O)OC)[C@@H]2N(CCOCCN3c4ccccc4[C@]45CCC(=O)N(Cc6ccccc6)C4=NC(C(=O)OC)=C(C(=O)OC)[C@H]35)c3ccccc3[C@@]23CCC(=O)N(Cc2ccccc2)C3=N1 | > 100000 | 2500 | 480 | 98
COC(=O)C1=C(C(=O)OC)[C@@H]2N(CCCN3c4ccccc4[C@]45CCC(=O)N(Cc6ccccc6)C4=NC(C(=O)OC)=C(C(=O)OC)[C@H]35)c3ccccc3[C@@]23CCC(=O)N(Cc2ccccc2)C3=N1 | > 36000 | 735 | 88 | 2900
COC(=O)C1=C(C(=O)OC)[C@@H]2N(CCCCCN3c4ccccc4[C@]45CCC(=O)N(Cc6ccccc6)C4=NC(C(=O)OC)=C(C(=O)OC)[C@H]35)c3ccccc3[C@@]23CCC(=O)N(Cc2ccccc2)C3=N1 (mixture of isomers) | > 36000 | 29900 | 90 | 720
COC(=O)C1=C(C(=O)OC)[C@@H]2N(CCCCCn3cc(-c4ccc(OC)cc4C)nn3)c3ccccc3[C@@]23CCC(=O)N(Cc2ccccc2)C3=N1 (racemic) | > 100000 | 1100 | 1400 | 92
COC(=O)C1=C(C(=O)OC)[C@@H]2N(CCCCCn3cc(CNC(C)=O)nn3)c3ccccc3[C@@]23CCC(=O)N(Cc2ccccc2)C3=N1 (racemic) | 150000 | 56200 | 26200 | 341
COc1ccc2c(O[C@@H]3C[C@H]4C(=O)N[C@]5(C(=O)O)C[C@H]5/C=C\CCCCC[C@H](NC(=O)OC5CCCC5)C(=O)N4C3)cc(-c3csc(NC(C)C)n3)nc2c1 [CILUPREVIR] |  | 71 | 72 | 
